According to ChEMBL document CHEMBL3600357 (J Med Chem, 2015):
pIC50, pKi: −log10 of the molar value. Blank lines part the entries; values can stand above or below the compound they belong to.

Tests used:
[1] = biological target: E3 ubiquitin-protein ligase Mdm2 (Mus musculus, UniProt P23804); assay: Inhibition of mouse MDM2 by TR-FRET assay
[2] = biological target: E3 ubiquitin-protein ligase Mdm2 (Canis lupus familiaris, UniProt P56950); assay: Inhibition of dog MDM2 by TR-FRET assay
[3] = Inhibition of rat MDM2 by TR-FRET assay
SJSA-1 = assay: Inhibition of cell proliferation of human SJSA1 cells
[4] = biological target: Tumour suppressor p53/oncoprotein Mdm2 (Homo sapiens, UniProt Q00987); assay: Inhibition of MDM2/p53 interaction (unknown origin) using biotinylated MDM2 and Cy5-p53 (18 to 26 amino acids) by TR-FRET assay; format: protein assay
Sequence of Tumour suppressor p53/oncoprotein Mdm2 (P04637 whole entry, the tested form may be a part): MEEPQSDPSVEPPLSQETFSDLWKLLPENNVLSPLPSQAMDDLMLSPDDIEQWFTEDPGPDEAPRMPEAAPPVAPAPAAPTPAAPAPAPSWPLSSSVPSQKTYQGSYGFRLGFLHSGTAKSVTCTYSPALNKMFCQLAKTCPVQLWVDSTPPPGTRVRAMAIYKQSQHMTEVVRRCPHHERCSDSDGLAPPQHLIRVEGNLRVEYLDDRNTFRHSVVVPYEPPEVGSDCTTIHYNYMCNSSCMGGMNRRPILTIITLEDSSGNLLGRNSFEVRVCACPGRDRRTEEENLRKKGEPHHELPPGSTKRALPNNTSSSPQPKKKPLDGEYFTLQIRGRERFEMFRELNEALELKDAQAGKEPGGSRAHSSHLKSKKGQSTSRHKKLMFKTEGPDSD
Sequence of Tumour suppressor p53/oncoprotein Mdm2 (Q00987 whole entry, the tested form may be a part): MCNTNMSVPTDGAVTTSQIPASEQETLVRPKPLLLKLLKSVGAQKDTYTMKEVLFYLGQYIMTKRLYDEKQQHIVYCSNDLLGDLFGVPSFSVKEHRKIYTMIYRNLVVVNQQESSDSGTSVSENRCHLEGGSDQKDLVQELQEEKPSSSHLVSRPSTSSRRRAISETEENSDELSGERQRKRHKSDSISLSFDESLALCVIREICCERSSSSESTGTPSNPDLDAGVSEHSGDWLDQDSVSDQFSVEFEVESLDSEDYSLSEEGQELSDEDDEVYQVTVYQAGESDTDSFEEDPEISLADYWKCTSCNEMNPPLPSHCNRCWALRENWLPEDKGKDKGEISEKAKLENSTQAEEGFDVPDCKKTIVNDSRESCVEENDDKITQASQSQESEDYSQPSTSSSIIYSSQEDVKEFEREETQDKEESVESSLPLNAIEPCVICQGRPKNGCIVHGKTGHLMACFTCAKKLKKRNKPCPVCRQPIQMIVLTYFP

[5] = Intrinsic clearance in human liver microsomes; format: ADME; conditions: read-out: CLH
Cytochrome P450 3A4 [6] = biological target: T1, Cytochrome P450 3A4 (Homo sapiens, UniProt P08684); assay: Time dependent inhibition of CYP3A4 in human liver microsomes; format: ADME
T1 sequence (P08684 whole entry): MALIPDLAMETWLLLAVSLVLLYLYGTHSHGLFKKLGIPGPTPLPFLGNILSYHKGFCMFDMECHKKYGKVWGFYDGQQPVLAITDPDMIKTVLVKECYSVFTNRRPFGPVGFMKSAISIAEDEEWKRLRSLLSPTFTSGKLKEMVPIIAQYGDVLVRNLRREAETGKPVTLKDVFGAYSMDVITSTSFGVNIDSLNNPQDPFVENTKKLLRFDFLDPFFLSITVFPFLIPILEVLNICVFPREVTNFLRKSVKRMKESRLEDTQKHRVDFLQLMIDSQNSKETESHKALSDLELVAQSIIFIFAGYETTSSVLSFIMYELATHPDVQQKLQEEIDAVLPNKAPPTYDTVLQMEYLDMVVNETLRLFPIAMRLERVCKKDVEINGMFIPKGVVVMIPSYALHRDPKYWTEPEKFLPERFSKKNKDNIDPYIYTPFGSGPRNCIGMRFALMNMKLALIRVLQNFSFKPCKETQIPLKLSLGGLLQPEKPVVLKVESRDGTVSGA

[7] = Octanol water partition coefficient, logP of the compound; format: physicochemical
[8] = Intrinsic clearance in monkey liver microsomes; format: ADME, Macaca mulatta; conditions: rhesus monkey, read-out: CLH
[9] = Volume of distribution at steady state in Sprague-Dawley rat at 1 mg/kg, iv; format: ADME, organism-based; conditions: Sprague-Dawley, in vivo, read-out: Vdss
Rattus norvegicus [10] = assay: AUC in Sprague-Dawley rat at 3 mg/kg, po; format: ADME, organism-based; conditions: in vivo
Outline: (§1)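 Sprague-Dawley rats. IV dose given as a solution in NMP:PEG200 (10:90); 3 mg/kg PO given as a suspension in CMC:water:Tween (0.5:99:0.5). AUC and Cmax dose-normalized to 1 mg/kg. Mean ± SD from four rats.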

Rattus norvegicus [11] = assay: AUC in Sprague-Dawley rat at 1 mg/kg, iv; format: ADME, organism-based; conditions: in vivo; outline: as §1
[12] = Cmax in Sprague-Dawley rat at 3 mg/kg, po; format: ADME, organism-based; design: dose 3 mg/kg, route oral; conditions: in vivo; outline: as §1
[13] = Protein binding in Sprague-Dawley rat plasma by equilibrium dialysis method; format: ADME, cell-free; conditions: read-out: PPB
Outline: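 Rat plasma protein binding by rapid equilibrium dialysis (RED) in 100% plasma.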

[14] = biological target: Voltage-gated inwardly rectifying potassium channel KCNH2 (Homo sapiens, UniProt Q12809); assay: Inhibition of human ERG by radioligand binding assay
Sequence of Voltage-gated inwardly rectifying potassium channel KCNH2 (Q12809 whole entry): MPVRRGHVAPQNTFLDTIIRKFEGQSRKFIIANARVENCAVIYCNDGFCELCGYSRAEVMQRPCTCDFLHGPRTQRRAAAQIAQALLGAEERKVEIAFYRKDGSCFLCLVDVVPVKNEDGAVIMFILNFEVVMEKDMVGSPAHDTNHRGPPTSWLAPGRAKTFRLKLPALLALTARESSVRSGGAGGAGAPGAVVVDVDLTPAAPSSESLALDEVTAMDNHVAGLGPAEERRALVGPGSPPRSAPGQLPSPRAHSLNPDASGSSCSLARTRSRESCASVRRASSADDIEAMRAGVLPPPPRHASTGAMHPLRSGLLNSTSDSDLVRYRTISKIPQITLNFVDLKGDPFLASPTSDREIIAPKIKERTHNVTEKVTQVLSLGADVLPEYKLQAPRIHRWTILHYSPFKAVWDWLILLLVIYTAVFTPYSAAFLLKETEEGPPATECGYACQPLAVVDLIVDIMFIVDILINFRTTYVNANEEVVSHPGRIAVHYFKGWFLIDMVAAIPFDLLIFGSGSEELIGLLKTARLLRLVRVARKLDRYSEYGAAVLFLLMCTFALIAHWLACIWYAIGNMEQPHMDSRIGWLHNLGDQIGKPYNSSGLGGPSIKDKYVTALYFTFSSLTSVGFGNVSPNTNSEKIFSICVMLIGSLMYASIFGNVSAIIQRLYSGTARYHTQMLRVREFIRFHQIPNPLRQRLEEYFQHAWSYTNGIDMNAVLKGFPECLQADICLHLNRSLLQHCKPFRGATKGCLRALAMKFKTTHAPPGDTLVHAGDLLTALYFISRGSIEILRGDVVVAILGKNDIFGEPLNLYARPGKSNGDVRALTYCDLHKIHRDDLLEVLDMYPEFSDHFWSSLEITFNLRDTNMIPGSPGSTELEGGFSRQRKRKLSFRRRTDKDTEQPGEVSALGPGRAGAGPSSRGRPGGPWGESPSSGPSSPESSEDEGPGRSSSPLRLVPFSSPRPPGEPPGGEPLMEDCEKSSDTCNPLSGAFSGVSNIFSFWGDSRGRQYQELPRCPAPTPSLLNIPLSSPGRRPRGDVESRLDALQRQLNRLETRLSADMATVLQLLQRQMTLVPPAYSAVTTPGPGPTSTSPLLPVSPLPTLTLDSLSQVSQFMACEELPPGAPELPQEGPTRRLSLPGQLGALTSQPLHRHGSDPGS

Rattus norvegicus [15] = assay: Oral bioavailability in Sprague-Dawley rat at 3 mg/kg; format: ADME, organism-based; conditions: in vivo; outline: as §1
[16] = Terminal half life in Sprague-Dawley rat at 1 mg/kg, iv; format: ADME, organism-based; conditions: Sprague-Dawley, in vivo, read-out: beta t1/2 (converted); outline: as §1
[17] = Intrinsic clearance in rat liver microsomes; format: ADME; conditions: read-out: CLH
[18] = Clearance in Sprague-Dawley rat at 1 mg/kg, iv; format: ADME, organism-based; conditions: in vivo; outline: as §1
[19] = Tmax in Sprague-Dawley rat at 3 mg/kg, po; format: ADME, organism-based; conditions: in vivo
[20] = Permeability from apical to basolateral side in human Caco2 cells; format: ADME, cell-based; conditions: Caco-2
Cytochrome P450 3A4 [21] = biological target: T1, Cytochrome P450 3A4; assay: Time dependent inhibition of CYP3A4 (unknown origin); format: ADME
[22] = Equilibrium solubility in pH 6.8 buffer solution; format: physicochemical
Outline: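 High-throughput equilibrium solubility assay at pH 6.8.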

[23] = Permeability from basolateral to apical side in human Caco2 cells; format: ADME, cell-based; conditions: Caco-2
[24] = Permeability in human Caco2 cells assessed as drug recovery during apical to basolateral transport; format: ADME, cell-based; conditions: Caco-2, read-out: Drug recovery
[25] = Half life in rat liver microsomes; format: ADME

Sequence of E3 ubiquitin-protein ligase Mdm2 (Canis lupus familiaris, UniProt P56950) (P56950 whole entry): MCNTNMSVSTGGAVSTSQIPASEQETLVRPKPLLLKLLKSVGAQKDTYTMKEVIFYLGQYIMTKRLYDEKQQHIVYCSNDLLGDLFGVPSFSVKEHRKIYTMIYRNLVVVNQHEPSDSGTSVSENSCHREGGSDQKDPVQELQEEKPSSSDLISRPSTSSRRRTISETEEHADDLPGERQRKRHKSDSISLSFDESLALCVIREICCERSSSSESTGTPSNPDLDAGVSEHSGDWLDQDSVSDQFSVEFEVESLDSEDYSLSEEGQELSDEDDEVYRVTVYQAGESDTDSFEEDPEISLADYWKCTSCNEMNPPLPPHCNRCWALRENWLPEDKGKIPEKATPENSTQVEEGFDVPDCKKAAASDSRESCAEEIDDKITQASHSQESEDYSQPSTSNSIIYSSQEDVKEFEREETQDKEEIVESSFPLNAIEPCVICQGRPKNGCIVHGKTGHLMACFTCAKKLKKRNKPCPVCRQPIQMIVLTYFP
Sequence of E3 ubiquitin-protein ligase Mdm2 (Mus musculus, UniProt P23804) (P23804 whole entry): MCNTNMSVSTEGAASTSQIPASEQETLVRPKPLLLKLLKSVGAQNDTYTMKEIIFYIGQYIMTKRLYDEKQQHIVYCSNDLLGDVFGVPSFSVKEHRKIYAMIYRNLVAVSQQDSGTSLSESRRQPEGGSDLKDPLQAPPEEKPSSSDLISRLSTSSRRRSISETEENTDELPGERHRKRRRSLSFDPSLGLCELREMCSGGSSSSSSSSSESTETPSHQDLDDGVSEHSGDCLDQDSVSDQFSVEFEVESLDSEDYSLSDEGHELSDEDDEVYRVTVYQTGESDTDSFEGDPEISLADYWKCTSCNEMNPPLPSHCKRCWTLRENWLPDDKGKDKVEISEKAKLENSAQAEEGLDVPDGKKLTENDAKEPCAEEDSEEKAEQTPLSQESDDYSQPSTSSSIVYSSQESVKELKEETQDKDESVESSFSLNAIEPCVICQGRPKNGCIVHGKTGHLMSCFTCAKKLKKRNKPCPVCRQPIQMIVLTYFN

pKi [1]: 7.70
pKi [2]: 7.98
pKi [3]: 7.90
Compound: COc1ccc(C2=N[C@@H](c3ccc(Cl)cc3)[C@@H](c3ccc(Cl)cc3)N2C(=O)N2CCNC(=O)C2)c(OC(C)C)c1 [NUTLIN-3]

Compound: COc1cc2c(cc1OC(C)C)[C@H](c1ccc(Cl)cc1)N(c1ccc(N(C)C[C@H]3CC[C@H](N4CNC(=O)C4)CC3)cc1)C(=O)C2
GI50 (SJSA-1): 600 nM
pIC50 [4]: 8.77

Compound: COc1cc2c(cc1OC(C)C)[C@H](c1ccc(Cl)cc1)N(c1ccc(N(C)C[C@H]3CC[C@H](N(C)C)CC3)cc1)C(=O)C2
microsomal CLint [5]: 4.6 µL/min/mg
GI50 (SJSA-1): 710 nM
pIC50 (Cytochrome P450 3A4 [6]): 5.03
logP [7]: > 4.2

microsomal CLint [5]: 157 µL/min/mg
pIC50 (Cytochrome P450 3A4 [6]): 4.88
microsomal CLint [8]: 224 µL/min/mg
pIC50 [4]: 7.94
logP [7]: 4.4
Compound: COc1cc2c(cc1OC(C)C)[C@H](c1ccc(Cl)cc1)N(c1ccc(N(C)C[C@H]3CC[C@H](N4CC(=O)N(C)C4)CC3)nc1)C(=O)C2

Compound: CC[C@@H](C)Oc1cc2c(cc1OC)CC(=O)N(c1ccc(N(C)C[C@H]3CC[C@H](N(C)C)CC3)cc1)C2c1ccc(Cl)cc1 (stereo not given in full)
GI50 (SJSA-1): 1130 nM

Compound: CC[C@@H](C)Oc1cc2c(cc1OC)CC(=O)N(c1ccc(N(C)Cc3ccncc3)cc1)[C@@H]2c1ccc(Cl)cc1
GI50 (SJSA-1): 29600 nM

Compound: COc1cc2c(cc1OC(C)C)[C@H](c1ccc(Cl)cc1)N(c1ccc(N(C)C[C@H]3CC[C@H](N4CCNC(=O)C4)CC3)cc1)C(=O)C2
Vd [9]: 8 L/kg
AUC (Rattus norvegicus [10]): 1.018 µM·h
microsomal CLint [5]: 3.4 µL/min/mg
GI50 (SJSA-1): 350 nM
AUC (Rattus norvegicus [11]): 2.154 µM·h
Cmax [12]: 74.6 nM
pIC50 (Cytochrome P450 3A4 [6]): 4.95
microsomal CLint [8]: 79.7 µL/min/mg
fraction unbound [13]: < 0.01
logP [7]: 5.3
pIC50 [14]: 4.80
F (Rattus norvegicus [15]): 49%
half-life [16]: 9.3 h

Compound: CC[C@@H](C)Oc1cc2c(cc1OC)CC(=O)N(c1ccc(N(C)CC3CCNCC3)cc1)C2c1ccc(Cl)cc1 (stereo not given in full)
GI50 (SJSA-1): 1090 nM

microsomal CLint [5]: 151 µL/min/mg
pIC50 (Cytochrome P450 3A4 [6]): < 4.70
microsomal CLint [8]: 279 µL/min/mg
logP [7]: 4.8
Compound: COc1cc2c(cc1OC(C)C)[C@H](c1ccc(Cl)cc1)N(c1ccc(N(C)C[C@H]3CC[C@H](N4CCN(C)C(=O)C4)CC3)nc1)C(=O)C2

Compound: CC[C@@H](C)Oc1cc2c(cc1OC)CC(=O)N(c1ccc(N(C)C[C@H]3CC[C@H](N(C)C)CC3)cc1)[C@H]2c1ccc(Cl)cc1
microsomal CLint [17]: 5.6 µL/min/mg
Vd [9]: 23.9 L/kg
AUC (Rattus norvegicus [10]): 0.297 µM·h
clearance [18]: 15 mL/min/kg
GI50 (SJSA-1): 940 nM
AUC (Rattus norvegicus [11]): 1.574 µM·h
Tmax [19]: 7 h
Papp A→B [20]: 0.08 ×10⁻⁶ cm/s
Cmax [12]: 17.6 nM
K (Cytochrome P450 3A4 [21]): 0.042 min⁻¹
solubility thermodynamic [22]: > 1000 µM
Papp B→A [23]: 0.12 ×10⁻⁶ cm/s
fraction unbound [13]: < 0.01
recovery [24]: < 30%
pIC50 [14]: 5.89
F (Rattus norvegicus [15]): 18%
half-life [16]: 19.1 h
half-life [25]: 4.1 h

microsomal CLint [5]: 78.3 µL/min/mg
pIC50 (Cytochrome P450 3A4 [6]): 5.30
pIC50 [4]: 8.80
logP [7]: > 6.3
Compound: COc1cc2c(cc1OC(C)C)[C@H](c1ccc(Cl)cc1)N(c1ccc(N(C)C[C@H]3CC[C@H](N(C)C)CC3)nc1)C(=O)C2

microsomal CLint [5]: 220 µL/min/mg
pIC50 (Cytochrome P450 3A4 [6]): < 4.70
microsomal CLint [8]: 420 µL/min/mg
logP [7]: 4.6
Compound: COc1cc2c(cc1OC(C)C)[C@H](c1ccc(Cl)cc1)N(c1cnc(N(C)C[C@H]3CC[C@H](N4CCN(C)C(=O)C4)CC3)cn1)C(=O)C2

Compound: CC[C@@H](C)Oc1cc2c(cc1OC)CC(=O)N(c1ccc(N(C)Cc3ccncc3)cc1)[C@H]2c1ccc(Cl)cc1
GI50 (SJSA-1): 1210 nM

Compound: CC[C@@H](C)Oc1cc2c(cc1OC)CC(=O)N(c1ccc(N(C)Cc3ccncc3)cc1)C2c1ccc(Cl)cc1 (stereo not given in full)
GI50 (SJSA-1): 3860 nM

Compound: CCC(=O)N[C@H]1CC[C@H](CN(C)c2ccc(N3C(=O)Cc4cc(OC)c(O[C@H](C)CC)cc4[C@@H]3c3ccc(Cl)cc3)cc2)CC1
GI50 (SJSA-1): 4960 nM
pIC50 [4]: 7.70
pIC50 [14]: < 4.52

microsomal CLint [5]: 156 µL/min/mg
pIC50 (Cytochrome P450 3A4 [6]): < 4.70
microsomal CLint [8]: 355 µL/min/mg
logP [7]: 4.6
Compound: COc1cc2c(cc1OC(C)C)[C@H](c1ccc(Cl)cc1)N(c1ccc(N(C)C[C@H]3CC[C@H](N4CCN(C)C(=O)C4)CC3)cn1)C(=O)C2

Compound: CC[C@@H](C)Oc1cc2c(cc1OC)CC(=O)N(c1ccc(N(C)C[C@H]3CC[C@H](N)CC3)cc1)C2c1ccc(Cl)cc1 (stereo not given in full)
GI50 (SJSA-1): 2850 nM
